Data taken from ChEMBL document CHEMBL4393735, “Molecular modelling, synthesis, and biological evaluations of a 3,5-disubstituted isoxazole fatty acid analogue as a PPARα-selective agonist” (Bioorg Med Chem, 2019).
Calls of active or inactive are those of the source. The calls are words filed in the database; no cut-off is given here.

Legend:
COS-1 = assay: Cytotoxicity against African green monkey COS1 cells assessed as reduction in cell viability at 10^-4 M by XTT based assay; details: chlorocebus aethiops, cos-1, 100 µM
Method in brief: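 COS-1 cells were treated across the same concentration series as the GAL4 dose-response runs. Cytotoxicity was measured as LDH released into medium (absorbance 492/750 nm) and by XTT viability assay (absorbance 450/690 nm). Results expressed relative to control.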

[1] = biological target: T1, Peroxisome proliferator-activated receptor alpha (Homo sapiens) (UniProt Q07869); assay: Agonist activity at full length human FLAG-tagged GAL4-DBD fused PPARalpha LBD (168 to 468 residues) expressed in COS1 cells at 25 to 50 uM measured after 18 hrs by dual luciferase reporter gene assay; type: cell-based
T1 sequence (whole entry): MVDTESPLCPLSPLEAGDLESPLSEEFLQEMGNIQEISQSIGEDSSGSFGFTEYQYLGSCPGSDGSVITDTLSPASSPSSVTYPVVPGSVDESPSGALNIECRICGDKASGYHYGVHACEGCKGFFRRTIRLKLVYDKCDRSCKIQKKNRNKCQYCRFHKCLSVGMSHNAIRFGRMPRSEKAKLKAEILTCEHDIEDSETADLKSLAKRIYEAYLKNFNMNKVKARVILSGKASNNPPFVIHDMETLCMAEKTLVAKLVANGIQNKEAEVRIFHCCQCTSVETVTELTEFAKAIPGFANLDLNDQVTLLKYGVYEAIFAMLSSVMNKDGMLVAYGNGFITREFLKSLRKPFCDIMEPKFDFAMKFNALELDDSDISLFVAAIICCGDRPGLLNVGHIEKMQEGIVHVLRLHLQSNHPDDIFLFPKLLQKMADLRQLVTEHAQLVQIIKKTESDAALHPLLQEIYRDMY
Method in brief: (§1)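 COS-1 cells were transfected using Lipofectamine 2000 with GAL4-DBD–human NR-LBD plasmid, a 5×UAS-SV40 firefly luciferase reporter and pRL-CMV. After 6 h, cells were treated with 0, 25 or 50 μM in 0.1% DMSO (final) for 18 h. Firefly signal was normalized to Renilla, then to DMSO control and GAL4-only. Three biological replicates in quadruplicate, mean ± SEM, two-way ANOVA with Bonferroni.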

[2] = biological target: T2, Peroxisome proliferator-activated receptor gamma (Homo sapiens) (UniProt P37231); assay: Agonist activity at full length human FLAG-taggedGAL4-DBD fused PPARgamma LBD (205 to 505 residues) expressed in COS1 cells at 25 to 50 uM measured after 18 hrs by dual luciferase reporter gene assay; type: cell-based; method in brief: as §1
T2 sequence (whole entry): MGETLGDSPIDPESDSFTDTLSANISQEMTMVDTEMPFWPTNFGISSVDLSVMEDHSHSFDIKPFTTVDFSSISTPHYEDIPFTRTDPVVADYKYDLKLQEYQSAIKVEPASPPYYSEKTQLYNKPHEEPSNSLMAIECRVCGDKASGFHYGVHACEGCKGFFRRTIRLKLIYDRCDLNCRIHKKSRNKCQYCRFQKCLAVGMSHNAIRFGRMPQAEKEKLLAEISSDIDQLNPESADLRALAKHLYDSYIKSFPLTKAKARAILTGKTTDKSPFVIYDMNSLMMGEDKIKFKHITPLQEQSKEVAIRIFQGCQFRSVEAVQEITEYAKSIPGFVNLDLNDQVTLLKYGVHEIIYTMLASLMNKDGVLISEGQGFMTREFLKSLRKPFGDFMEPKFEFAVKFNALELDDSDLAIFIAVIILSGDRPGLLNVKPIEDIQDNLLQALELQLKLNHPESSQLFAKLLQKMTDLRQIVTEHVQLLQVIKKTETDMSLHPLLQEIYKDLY

[3] = biological target: T3, Oxysterols receptor LXR-beta (Homo sapiens) (UniProt P55055); assay: Agonist activity at full length human GAL4-DBD fused LXRbeta LBD (155 to 461 residues) expressed in COS1 cells at 25 to 50 uM measured after 18 hrs by dual luciferase reporter gene assay; type: cell-based; method in brief: as §1
T3 sequence (whole entry): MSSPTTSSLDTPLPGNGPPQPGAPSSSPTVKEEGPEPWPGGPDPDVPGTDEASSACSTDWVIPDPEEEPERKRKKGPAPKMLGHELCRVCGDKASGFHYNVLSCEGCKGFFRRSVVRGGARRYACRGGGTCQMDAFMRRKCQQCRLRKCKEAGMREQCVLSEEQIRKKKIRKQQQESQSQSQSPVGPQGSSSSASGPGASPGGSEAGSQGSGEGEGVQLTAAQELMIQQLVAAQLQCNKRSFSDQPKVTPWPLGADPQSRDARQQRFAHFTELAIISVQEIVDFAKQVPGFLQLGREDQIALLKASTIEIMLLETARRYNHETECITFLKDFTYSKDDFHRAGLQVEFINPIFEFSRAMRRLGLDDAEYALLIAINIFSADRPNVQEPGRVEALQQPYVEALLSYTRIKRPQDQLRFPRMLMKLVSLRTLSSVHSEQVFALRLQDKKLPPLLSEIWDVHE

[4] = biological target: T2, Peroxisome proliferator-activated receptor gamma (Homo sapiens); assay: Inverse agonist activity at full length human FLAG-tagged GAL4-DBD fused PPARgamma LBD (205 to 505 residues) expressed in COS1 cells assessed as inhibition of rosiglitazone binding measured after 18 hrs by dual luciferase reporter gene assay; type: cell-based
Method in brief: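 COS-1 cells carried GAL4-DBD–PPARγ-LBD with a UAS-luciferase reporter and Renilla control. Cells were titrated with increasing test compound in the presence of 1.0 μM rosiglitazone for 18 h in 0.1% DMSO. Firefly/Renilla ratio, normalized to GAL4-only activity.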

[5] = biological target: T1, Peroxisome proliferator-activated receptor alpha (Homo sapiens); assay: Agonist activity at full length human FLAG-tagged GAL4-DBD fused PPARalpha LBD (168 to 468 residues) expressed in COS1 cells at 25 to 50 uM measured after 18 hrs by dual luciferase reporter gene assay relative to pirinixic acid; type: cell-based
Method in brief: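 COS-1 cells were transfected with GAL4-DBD–PPARα-LBD, a 5×UAS luciferase reporter and a Renilla control. After 6 h, cells were treated with 0, 25 or 50 μM test compound or pirinixic acid in 0.1% DMSO (final) for 18 h. Dual-luciferase read-out, firefly/Renilla ratio, normalized to DMSO control and GAL4.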

[6] = biological target: T1, Peroxisome proliferator-activated receptor alpha (Homo sapiens); assay: Agonist activity at full length human FLAG-tagged GAL4-DBD fused PPARalpha LBD (168 to 468 residues) expressed in COS1 cells transfected with hRXRalpha and pGL3-CPT1AInt PPRE mutant assessed as CPT1A mRNA level at 50 uM measured after 18 hrs by dual luciferase reporter gene assay; type: cell-based
Method in brief: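 COS-1 cells were transfected with full-length human PPARα (or PPARγ) plus RXRα expression plasmids, with a wild-type or PPRE-mutated CPT1A-intronic (or PLIN1) luciferase reporter and pRL-CMV. Cells were treated with 50 μM in 0.1% DMSO (final) for 18 h. Dual-luciferase read-out normalized to DMSO control. Three biological replicates in quadruplicate, mean ± SEM.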

CCCCCCCc1cc(CCCCCC(=O)O)no1
Activity (COS-1): Toxic | Activity [1]: Active | Activity [2]: inactive | Activity [3]: inactive | Activity [4]: inactive | fold change (FC) [5]: 2.5 | Activity [6]: inactive
